Assay results published in ChEMBL document CHEMBL2311390, “Synthesis and preliminary evaluation of pharmacological properties of some piperazine derivatives of xanthone” (Bioorg Med Chem, 2013).

Experiments:
[1] = biological target: T1, Adrenergic receptor alpha-2 (Rattus norvegicus, UniProt P22086+P19328+P22909); assay: Displacement of [3H]clonidine from alpha2-adrenergic receptor in rat cerebral cortex by liquid scintillation counting; type: tissue-based
T1 sequence (P22086 whole entry): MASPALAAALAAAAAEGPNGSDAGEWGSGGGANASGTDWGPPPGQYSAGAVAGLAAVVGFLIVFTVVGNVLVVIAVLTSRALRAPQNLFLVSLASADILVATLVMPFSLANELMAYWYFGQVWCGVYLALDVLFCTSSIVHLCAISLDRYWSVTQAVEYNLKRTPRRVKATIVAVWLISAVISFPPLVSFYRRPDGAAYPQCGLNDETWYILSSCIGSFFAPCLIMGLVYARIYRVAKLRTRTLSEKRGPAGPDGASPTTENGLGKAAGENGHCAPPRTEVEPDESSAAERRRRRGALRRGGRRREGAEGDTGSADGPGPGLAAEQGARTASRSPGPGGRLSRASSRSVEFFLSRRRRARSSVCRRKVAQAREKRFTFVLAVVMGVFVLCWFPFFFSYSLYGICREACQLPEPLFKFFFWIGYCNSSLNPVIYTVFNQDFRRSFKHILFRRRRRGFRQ
T1 sequence (P19328 whole entry): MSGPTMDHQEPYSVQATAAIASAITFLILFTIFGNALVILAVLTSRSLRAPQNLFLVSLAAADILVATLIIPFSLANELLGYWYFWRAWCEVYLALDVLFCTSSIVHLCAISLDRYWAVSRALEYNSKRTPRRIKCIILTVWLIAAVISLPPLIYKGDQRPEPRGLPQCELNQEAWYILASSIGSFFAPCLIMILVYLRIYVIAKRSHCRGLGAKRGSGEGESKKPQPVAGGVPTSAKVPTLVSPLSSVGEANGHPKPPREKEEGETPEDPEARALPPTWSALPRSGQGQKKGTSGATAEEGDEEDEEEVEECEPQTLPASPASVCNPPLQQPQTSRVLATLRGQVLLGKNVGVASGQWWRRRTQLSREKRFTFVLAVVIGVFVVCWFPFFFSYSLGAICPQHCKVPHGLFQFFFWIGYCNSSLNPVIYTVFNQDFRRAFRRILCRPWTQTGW
T1 sequence (P22909 whole entry): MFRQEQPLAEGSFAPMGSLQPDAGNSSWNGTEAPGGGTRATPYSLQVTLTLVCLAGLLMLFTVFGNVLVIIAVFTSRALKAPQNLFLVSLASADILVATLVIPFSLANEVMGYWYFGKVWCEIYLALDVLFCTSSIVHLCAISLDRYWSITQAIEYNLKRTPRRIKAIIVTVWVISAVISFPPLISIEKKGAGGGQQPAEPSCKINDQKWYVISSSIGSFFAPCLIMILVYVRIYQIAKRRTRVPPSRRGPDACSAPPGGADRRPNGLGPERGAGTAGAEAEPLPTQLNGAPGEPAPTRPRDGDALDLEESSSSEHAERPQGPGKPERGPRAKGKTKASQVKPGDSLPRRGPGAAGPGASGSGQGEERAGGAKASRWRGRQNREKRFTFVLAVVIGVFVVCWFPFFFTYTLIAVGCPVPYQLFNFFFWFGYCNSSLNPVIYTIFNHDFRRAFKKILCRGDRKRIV
Summary of the method: (§1)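 Rat cerebral cortex was homogenised in ice-cold 50 mM Tris-HCl pH 7.6 and spun at 20,000 g for 20 min at 0–4 °C, then washed once. Radioligands: [3H]prazosin 0.2 nM for α1, [3H]clonidine 2 nM for α2, [3H]CGP-12177 0.2 nM for β1. Test compounds were run at 7–8 concentrations from 10^-11 to 10^-4 M. Nonspecific binding was defined with phentolamine (α1), clonidine (α2) or propranolol (β1). Counting was by liquid scintillation, in duplicate. Ki was derived by Cheng–Prusoff from 2–3 experiments.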

[2] = biological target: T2, Adrenergic receptor alpha-1 (Rattus norvegicus, UniProt P15823+P23944+P43140); assay: Displacement of [3H]-prazosin from alpha1-adrenergic receptor in rat cerebral cortex by liquid scintillation counting; type: tissue-based; summary of the method: as §1
T2 sequence (P15823 whole entry): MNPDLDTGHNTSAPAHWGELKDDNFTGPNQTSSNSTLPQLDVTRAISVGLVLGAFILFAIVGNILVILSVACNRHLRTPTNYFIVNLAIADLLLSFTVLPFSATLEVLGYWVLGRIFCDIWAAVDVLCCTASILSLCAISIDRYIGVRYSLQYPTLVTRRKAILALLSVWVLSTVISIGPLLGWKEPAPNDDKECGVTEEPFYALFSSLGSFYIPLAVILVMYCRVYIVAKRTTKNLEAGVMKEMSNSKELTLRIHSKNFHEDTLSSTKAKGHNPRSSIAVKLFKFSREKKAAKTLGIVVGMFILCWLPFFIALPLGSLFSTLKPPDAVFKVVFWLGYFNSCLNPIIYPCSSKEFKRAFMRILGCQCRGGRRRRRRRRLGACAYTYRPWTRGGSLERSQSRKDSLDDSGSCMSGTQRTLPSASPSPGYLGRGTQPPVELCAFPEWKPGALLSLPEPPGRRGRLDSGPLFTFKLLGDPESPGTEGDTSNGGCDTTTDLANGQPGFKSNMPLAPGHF
T2 sequence (P23944 whole entry): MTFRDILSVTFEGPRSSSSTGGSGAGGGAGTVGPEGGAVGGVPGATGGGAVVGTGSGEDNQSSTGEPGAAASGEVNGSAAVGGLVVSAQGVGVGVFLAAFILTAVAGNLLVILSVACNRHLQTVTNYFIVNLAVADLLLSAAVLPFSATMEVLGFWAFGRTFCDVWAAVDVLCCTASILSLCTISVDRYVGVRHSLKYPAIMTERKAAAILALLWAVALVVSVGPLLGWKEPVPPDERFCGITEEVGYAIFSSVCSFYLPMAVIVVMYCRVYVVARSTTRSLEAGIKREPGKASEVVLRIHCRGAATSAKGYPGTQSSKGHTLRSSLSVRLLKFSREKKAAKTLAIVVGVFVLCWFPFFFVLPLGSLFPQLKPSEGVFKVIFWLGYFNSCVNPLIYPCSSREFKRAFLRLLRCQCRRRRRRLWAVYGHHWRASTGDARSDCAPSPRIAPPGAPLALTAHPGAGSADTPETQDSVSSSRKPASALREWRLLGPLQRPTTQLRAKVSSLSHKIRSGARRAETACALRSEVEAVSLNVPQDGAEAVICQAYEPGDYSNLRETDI
T2 sequence (P43140 whole entry): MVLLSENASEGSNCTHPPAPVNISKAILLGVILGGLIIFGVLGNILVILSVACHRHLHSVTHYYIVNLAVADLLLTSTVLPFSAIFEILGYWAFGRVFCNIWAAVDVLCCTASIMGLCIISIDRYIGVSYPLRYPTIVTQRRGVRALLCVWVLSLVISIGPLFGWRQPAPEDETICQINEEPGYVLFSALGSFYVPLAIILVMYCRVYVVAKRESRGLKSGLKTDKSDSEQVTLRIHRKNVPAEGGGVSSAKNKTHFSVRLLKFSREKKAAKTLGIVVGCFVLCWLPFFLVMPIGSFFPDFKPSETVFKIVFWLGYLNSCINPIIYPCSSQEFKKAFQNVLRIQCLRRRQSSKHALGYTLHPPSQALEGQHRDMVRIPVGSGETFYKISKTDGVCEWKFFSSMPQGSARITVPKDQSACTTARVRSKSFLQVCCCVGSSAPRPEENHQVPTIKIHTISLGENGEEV

Structure (SMILES)	Ki [1]	Ki [2]
COc1ccccc1N1CCN(CCCOc2cccc3c(=O)c4ccccc4oc23)CC1.Cl	0.695 µM	0.004 µM
COc1ccccc1N1CCN(CC(COc2cccc3c(=O)c4ccccc4oc23)OC(C)=O)CC1.Cl (racemic)	2.1 µM	0.05 µM
COc1ccccc1N1CCN(CC(O)COc2cccc3c(=O)c4ccccc4oc23)CC1.Cl (racemic)	4.26 µM	0.018 µM
Cl.Cl.Cl.O=c1c2ccc(Cl)cc2oc2c(OCC(O)CN3CCN(CCOc4ccccc4)CC3)cccc12 (racemic)	0.45 µM	0.506 µM
Cl.Cl.Cl.O=c1c2ccc(Cl)cc2oc2c(OCC(O)CN3CCN(C/C=C/c4ccccc4)CC3)cccc12 (racemic)	3.4 µM	1.1 µM
Cl.Cl.Cl.O=c1c2ccc(Cl)cc2oc2c(OCC(O)CN3CCN(Cc4ccccc4)CC3)cccc12 (racemic)	7.7 µM	0.614 µM
Cl.Cl.O=c1c2ccccc2oc2c(OCC(O)CN3CCN(C/C=C/c4ccccc4)CC3)cccc12 (racemic)	0.634 µM	0.677 µM
